Measured values published in ChEMBL document CHEMBL1135784, “Novel antibiotics for the treatment of gram-positive bacterial infections” (J Med Chem, 2002).
In brackets after ≈: the same amount, converted by molar mass.

What was measured:
Type in all cases: functional
[1] = test system: Streptococcus pyogenes; test: Evaluated for its antibacterial activity against Str. Pyogenes wacker
In short: (§1)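 Broth microdilution in AOAC broth with 4% dextrose, with compounds at 0.125-64 µg/mL. Inoculum was a 1:50 dilution of an overnight culture. Incubation at 37 °C with 8-10% CO₂ for about 20 h. MIC read as the first concentration showing no visible growth.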

[2] = test system: Staphylococcus epidermidis; test: Evaluated for its antibacteria activity against Staphylococcus epidermidis 18570
In short: (§2)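 Broth microdilution in AOAC broth with 4% dextrose. Compounds tested over 0.125-64 µg/mL. Wells inoculated with a 1:500 dilution of an overnight culture. Plates incubated at 37 °C under 8-10% CO₂ and read after about 20 h. MIC taken as the first concentration with no visible growth.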

[3] = test system: Staphylococcus aureus; test: Evaluated for its antibacterial activity against Staphylococcus aureus 133; in short: as §2
[4] = test system: Enterococcus faecium; test: Evaluated for its antibacterial activity against Enterococcus faecium L4001; in short: as §1
[5] = test system: Enterococcus faecalis; test: Evaluated for its antibacterial activity against Enterococcus faecalis 18513; in short: as §1
[6] = test system: Streptococcus pneumoniae; test: Evaluated for its antibacterial activity against Streptococcus pneumoniae G9a
In short: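 For S. pneumoniae, microdilution used BHI broth diluted 1:10 with 10% bovine serum, and compounds at 0.125-64 µg/mL. Wells received a 1:50 dilution of an overnight culture. Plates were kept at 37 °C in 8-10% CO₂ and read after about 20 h. MIC was the lowest concentration without visible growth.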

[7] = test system: Escherichia coli; test: Evaluated for its inhibitory activity against prokaryotic translation by using Escherichia coli transcription-translation assay
In short: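 Coupled E. coli transcription-translation system with a luciferase reporter; inhibition of bacterial translation measured by luminescence read-out.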

[8] = test system: Staphylococcus aureus; test: Evaluated for its antibacteria activity against Staphylococcus aureus; in short: as §2

| Compound | MIC [1] | MIC [2] | MIC [3] | MIC [4] | MIC [5] | MIC [6] | IC50 [7] | MIC [8] |
| --- | --- | --- | --- | --- | --- | --- | --- | --- |
| CN(C(=O)C[C@@H](N)CCCN=C(N)N)C1CN=C(NC(N)=O)NC1=O (stereo not given in full) | 8 µg/mL (≈ 22.5 µM) | 0.25 µg/mL (≈ 0.703 µM) | 0.25 µg/mL (≈ 0.703 µM) | 2 µg/mL (≈ 5.63 µM) | > 16 µg/mL | 16 µg/mL (≈ 45 µM) | – | – |
| CC(C)/N=C(/N)NCCC[C@H](N)CC(=O)N(C)C1CN=C(NC(N)=O)NC1=O (stereo not given in full) | – | – | 12.5 µg/mL (≈ 31.4 µM) | – | – | – | 12.5 µM | – |
| CC/N=C(/N)NCCC[C@H](N)CC(=O)N(C)C1CN=C(NC(N)=O)NC1=O (stereo not given in full) | – | – | 6.3 µg/mL (≈ 16.4 µM) | – | – | – | 12.5 µM | – |
| CC(C)C(=N)NCCC[C@H](N)CC(=O)N(C)C1CN=C(NC(N)=O)NC1=O (stereo not given in full) | – | – | 3.2 µg/mL (≈ 8.37 µM) | – | – | – | – | – |
| CN(CCC[C@H](N)CC(=O)N(C)C1CN=C(NC(N)=O)NC1=O)C(=N)N (stereo not given in full) | 0.5 µg/mL (≈ 1.35 µM) | 0.12 µg/mL (≈ 0.325 µM) | 0.025 µg/mL (≈ 0.0677 µM) | 2 µg/mL (≈ 5.41 µM) | 64 µg/mL (≈ 173 µM) | 4 µg/mL (≈ 10.8 µM) | 0.06 µM | – |
| C/C(N)=N/CCC[C@H](N)CC(=O)N(C)C1CN=C(NC(N)=O)NC1=O (stereo not given in full) | 1 µg/mL (≈ 2.82 µM) | 0.2 µg/mL (≈ 0.564 µM) | 0.2 µg/mL (≈ 0.564 µM) | 16 µg/mL (≈ 45.1 µM) | > 64 µg/mL | 16 µg/mL (≈ 45.1 µM) | 0.1 µM | 0.2 µg/mL (≈ 0.564 µM) |
| C/N=C(/N)NCCC[C@H](N)CC(=O)N(C)C1CN=C(NC(N)=O)NC1=O (stereo not given in full) | 4 µg/mL (≈ 10.8 µM) | 0.13 µg/mL (≈ 0.352 µM) | 0.8 µg/mL (≈ 2.17 µM) | 16 µg/mL (≈ 43.3 µM) | 64 µg/mL (≈ 173 µM) | 16 µg/mL (≈ 43.3 µM) | 0.5 µM | – |
| C/N=C(/N)N(C)CCC[C@H](N)CC(=O)N(C)C1CN=C(NC(N)=O)NC1=O.Cl.Cl (stereo not given in full) | 8 µg/mL | 0.5 µg/mL | 0.4 µg/mL | 8 µg/mL | > 64 µg/mL | 32 µg/mL | 0.4 µM | – |
